Rows were chosen to be rich in hits. Some 1.3% of all compounds tested hit in one or more screens of this group.
INS-1E GSIS act: primary screen for activators of insulin secretion dependent on glucose, INS-1E cells, GLuc reporter luminescence. INS-1E GLuc reporter insulin secretion, 2-3 h. activation, % at 16.6 µM. hit rate 0.61% among 370,000;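 active = lowest replicate activation of at least 40%, so every replicate reaches that level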;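 also: 0% = median of neutral control wells and 100% = median of IBMX positive control wells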
S100A4 MyoIIA: inhibitors of human S100A4 binding to myosin IIA peptide. AID 652163. S100A4/TAMRA-MyoIIA peptide fluorescence polarization. P26447. hit rate 0.14% among 360,000. inhibition, % at 10.7 µM;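 active = mean inhibition of at least 70% across replicates, with every replicate also reaching that level; inconclusive = mean inhibition reaches 70% but some replicates fall short; inactive = mean inhibition below 70%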
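System – human S100A4 monomer protein, biochemical binding assay · Buffer or medium – Calcium-containing HEPES buffer, pH 7.2 · Timing – 5 min between mix addition and reading · Also added – TAMRA-labelled myosin IIA heavy-chain peptide probe, 5 nM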
RAD54 inh: inhibitors of human RAD54 branch migration; Q92698; RAD54 Holliday junction branch migration, FAM/BHQ fluorescence; inhibition, % at 10.4 µM; hit rate 0.14% among 360,000;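 active = mean normalized replicate activity at least 40 and at least half of replicates scoring 40 or more; inconclusive = only one of the two criteria met; inactive = mean below 40 and under half of replicates reaching 40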;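 also: 0% = median of neutral control wells and 100% = median of positive control wells; inhibitors cause a drop in the FAM fluorescence signal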
Target sequence (Q92698 whole entry, looked up): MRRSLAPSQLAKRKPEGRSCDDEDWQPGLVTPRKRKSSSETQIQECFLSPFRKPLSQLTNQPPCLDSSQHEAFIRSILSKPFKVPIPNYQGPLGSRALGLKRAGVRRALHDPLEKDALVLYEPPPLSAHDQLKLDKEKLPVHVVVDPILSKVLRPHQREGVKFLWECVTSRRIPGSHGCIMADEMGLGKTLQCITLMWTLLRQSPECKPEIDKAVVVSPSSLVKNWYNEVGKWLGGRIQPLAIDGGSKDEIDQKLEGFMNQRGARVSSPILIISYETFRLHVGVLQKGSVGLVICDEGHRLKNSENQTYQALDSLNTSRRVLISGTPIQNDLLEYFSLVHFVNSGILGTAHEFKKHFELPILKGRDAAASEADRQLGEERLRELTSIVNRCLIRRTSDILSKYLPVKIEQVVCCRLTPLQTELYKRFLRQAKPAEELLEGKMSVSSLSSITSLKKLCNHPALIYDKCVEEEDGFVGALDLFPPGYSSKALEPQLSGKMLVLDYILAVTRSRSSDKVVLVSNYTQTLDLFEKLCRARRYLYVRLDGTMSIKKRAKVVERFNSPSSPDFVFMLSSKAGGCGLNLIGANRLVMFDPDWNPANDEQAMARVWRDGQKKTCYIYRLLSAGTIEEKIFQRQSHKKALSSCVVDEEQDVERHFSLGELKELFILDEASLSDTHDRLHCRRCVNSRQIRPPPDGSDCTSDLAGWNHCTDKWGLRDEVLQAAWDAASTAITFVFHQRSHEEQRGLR
MLL AF4-AF9 inh: blocks AF4 peptide binding to human AF9 | P42568 | inhibition, % at 10 µM | AlphaScreen, biotin-AF4 peptide binding to FLAG-AF9 | hit rate 0.47% among 350,000;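 active = every replicate reaching a set inhibition limit, whatever the replicate mean, cut at about 25% in these data; inconclusive = mean inhibition reaches that limit but some replicates miss it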;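 also: 0% = plate neutral control median and 100% = total signal loss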
RAD52 inh: inhibitors of human RAD52 DNA annealing; P43351; recombinant RAD52 DNA annealing, FRET fluorescence; inhibition, % at 18.7 µM; hit rate 0.46% among 360,000;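 active = every replicate showing at least 50% inhibition; inconclusive = mean inhibition at least 50% but not in every replicate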
Active calls of the source: *; i = inactive; ? = inconclusive; · = not tested or not shown.

SMILES	INS-1E GSIS act	S100A4 MyoIIA	RAD54 inh	MLL AF4-AF9 inh	RAD52 inh
COc1ccc2c3c([nH]c2c1)[C@@H](CO)N(C(=O)C1CCC1)CC31CN(C)C1	23	-7	·	1	1
Cc1ccccc1CS(=O)(=O)c1nnc([C@H](Cc2ccccc2)NC(=O)OC(C)(C)C)o1	45*	4	-3	4	2
COc1ccc(NC(=O)Nc2ccc3c(c2)C(=O)N([C@@H](C)CO)C[C@@H](C)[C@@H](CN(C)S(=O)(=O)c2cccs2)OCCCC[C@H](C)O3)cc1	7	2	10	-3	5
O=C(c1cnccn1)N1CC(=O)N2[C@H](C1)[C@H](c1ccc(C#CC3CCCC3)cc1)[C@@H]2CO	5	23	·	9	-10
C[C@@H]1CN([C@H](C)CO)S(=O)(=O)c2ccc(-c3ccccc3)cc2O[C@@H]1CN(C)Cc1cccc(F)c1	-13	2	-14	3	15
COc1ccc(NC(=S)N(CCCN2CCCC2)Cc2cccn2Cc2ccc(Cl)cc2)cc1Cl	-27	-5	16	33*	-7
CCOc1ccc(CCNC(=O)CSc2cc(=O)n(C)c3ccccc23)cc1OCC	57*	·	-5	·	·
CCOc1ccc(CCNC(=O)COc2cc(=O)n(C)c3ccccc23)cc1OCC	52*	21	·	0	-4
COC(=O)c1sccc1NC(=O)COc1ccc(C)cc1	-5	1	·	-1	-16
COc1ccccc1/C=C/C=N/NC(=O)Cc1cccn1C	4	3	·	56*	-35
COc1ccc(N2CC(NS(=O)(=O)c3cccs3)CC2=O)cc1OC (centres undefined)	41*	0	-5	3	-7
Cc1cn(CC(C)C)c(=O)n(-c2ccccc2)c1=O	51*	-16	3	1	-10
CCc1noc(C)c1C(=O)OCC(=O)c1ccc(OC)c(OC)c1	16	-4	7	-1	2
C[C@@H]1CN([C@H](C)CO)C(=O)c2ccccc2-c2ccccc2CO[C@H]1CN(C)S(=O)(=O)c1ccc(C#N)cc1	-36	7	-2	2	12
C=CCNC(=S)N/N=C/c1ccc(-c2cc(Cl)ccc2Cl)o1	124*	·	-5	·	·
Cc1ccc2cc(C#N)c(SCC(=O)NNC(=O)Cc3ccccc3)nc2c1	127*	·	1	·	·
CCC(=O)N(C)C[C@H]1Oc2cc(-c3ccccc3C)ccc2S(=O)(=O)N([C@@H](C)CO)C[C@@H]1C	-9	1	-5	4	-6
COc1ccc(CN(C)C[C@H]2OCCCC[C@H](C)Oc3ccc(NC(=O)Nc4ccccc4)cc3C(=O)N([C@@H](C)CO)C[C@@H]2C)cc1	-28	·	-3	·	·
O=[N+]([O-])c1cccc(COc2ccccc2CN2CCOCC2)c1	-2	-23	10	5	-4
COc1ccc(/C=N/NC(=O)CCn2c3ccccc3c3ccccc32)cc1OC	54*	5	·	3	-2
CCCNC(=O)N1C[C@H](O)COC[C@@H]2O[C@H](CC(=O)N[C@H]3CCN(Cc4ccccc4)C3)CC[C@H]21	4	87*	10	-8	6
COc1ccccc1S(=O)(=O)N1C[C@@H]2N[C@H](C1)C2c1ccc(-c2ccccc2C)cc1 (some centres undefined)	3	·	·	·	·
CCN1CCN(c2cc(C)c3cc(NC(=O)c4ccncc4)ccc3n2)CC1	·	-5	0	-3	-35
CCOC(=O)N1CCN(Cc2cc(Cl)c3cccnc3c2O)CC1	-8	-2	·	70*	-28
O=C(CSc1nc2ccccc2c(=O)n1Cc1ccccc1)NCc1ccco1	81*	·	12	·	·
SMILES	INS-1E GSIS act	S100A4 MyoIIA	RAD54 inh	MLL AF4-AF9 inh	RAD52 inh
Cn1cnc(S(=O)(=O)N2CC[C@@H]3[C@H](CO)Nc4ccc(-c5ccc(F)cc5)cc4[C@@H]32)c1	5	30	-10	0	-137
COc1ccc(Nc2nc(NC(C)C)nc3ccsc23)cc1OC	-1	-3	28	11	13
Cc1ccc(NC(=O)c2ccc([N+](=O)[O-])o2)c(C)c1	2	-2	7	0	-8
O=C(NCCN1CCOCC1)/C(=C/c1ccccc1)NC(=O)c1ccccc1	47*	-2	1	-2	-7
COc1cccc(CN2CC3(C2)CN(C(=O)C2CC2)[C@H](CO)c2c3c3ccc(OC)cc3n2C)c1	2	·	·	27*	·
CCCN1C[C@@H](C)[C@@H](OC)CN(C)C(=O)c2cc(NC(=O)Nc3cccc(OC)c3)ccc2OC[C@H]1C	-7	·	·	·	·
CC(=O)N1CCc2c(sc(NC(=O)C3CC3)c2-c2nc3ccccc3s2)C1	-2	-2	2	-1	-31
COC(=O)C1=C(C)N(Cc2cccc(C(F)(F)F)c2)C(=NCc2ccc(C(F)(F)F)cc2)NC1c1ccc(F)cc1 (centres undefined)	875*	-25	·	·	-6
Cc1nnn(-c2nonc2N)c1C(=O)N/N=C/c1cccc2ccccc12	86*	·	·	·	·
Cc1ccccc1S(=O)(=O)N1C[C@@H](O)COC[C@H]2O[C@@H](CC(=O)O)CC[C@@H]21	10	3	-2	-13	13
O=C(Nc1ccc(F)cc1)N[C@@H]1C=C[C@@H](CC(=O)N2CCOCC2)O[C@H]1CO	8	12	-3	1	2
CC1(C)CCN2CCC(C)(C)c3c(O)ccc1c32	-56	-11	-274	26*	i
CCOC(=O)Cc1csc(/N=C/c2c(O)n(-c3ccc(C)c(C)c3)c(=O)c3ccccc23)n1	42*	·	·	·	·
CCOC(=O)C1(C)C=C(Nc2ccc(OC)cc2)C(=O)N1c1ccc(OC)cc1 (centres undefined)	59*	·	-1	·	·
CCCC(=O)Nc1ccc2c(c1)C(=O)N(C)C[C@@H](OC)[C@H](C)CN(C(=O)c1cnccn1)[C@H](C)CO2	3	0	-6	2	-7
COC(=O)[C@H](C)NC(=O)Nc1ccc(S(N)(=O)=O)cc1	·	·	7	·	·
COc1ccc(CCNC(=O)CN2c3cccc4cccc(c34)S2(=O)=O)cc1OC	98*	-3	-10	1	-17
Cc1cccc(N2CCN(C(=O)CCC(=O)N3Cc4ccccc4Oc4ncccc43)CC2)c1C	-41	-19	2	47*	-20
C[C@H]1CN([C@@H](C)CO)C(=O)c2cccc(NC(=O)C3CC3)c2O[C@@H]1CN(C)S(C)(=O)=O	15	6	-5	1	4
C[C@@H]1CCCCO[C@@H](CN(C)Cc2ccc(C(=O)O)cc2)[C@@H](C)CN([C@@H](C)CO)C(=O)c2cc(NC(=O)c3ccccc3)ccc2O1	19	55	-5	-2	-7
CC=Cc1ccc2n(c1=O)C[C@@H]1[C@@H](CO)[C@H](C(=O)NCC)[C@H]2N1CC1CCOCC1 (mixture of isomers)	14	-5	7	1	15
C#CC(=O)N(c1cccc(OC)c1)C(C(=O)NC1CCCC1)c1cccs1 (centres undefined)	146*	1	-3	14	-8
COc1ccc(/C(=C/c2ccc(OC(F)F)c(OC)c2)C(=O)O)cc1OC	75*	·	·	·	·
Cc1cccc(N(C(=O)C(F)(F)F)C(C(=O)NC2CCCCC2)c2cccs2)c1 (centres undefined)	-1	·	-3	·	·

Source: PubChem BioAssay (Broad Institute)
